Results on three compounds are retold here after ChEMBL document CHEMBL1157072 (Bioorg Med Chem, 2010).

Data set [1] in a line: Dissociation constant, pKa of the compound. It is filed as physicochemical.
For data set [2], the system named is Staphylococcus aureus. In words: microbe, parasite or virus in culture. To be noted: isolate d20A1.
For data set [3], the system named is Staphylococcus aureus. In words: Antibacterial activity against Staphylococcus aureus NCTC 8325 carrying expression vector pG154 after 16 to 20 hrs by broth microdilution method in presence of anhydrous tetracycline. Format: functional. A digest of the protocol: (§1)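 Broth microdilution in cation-adjusted MHB containing anhydrous tetracycline at 100 ng/ml final to induce the pG154 expression vector. Twofold DMSO compound dilutions were used (2% DMSO final) with 1 × 10^4 cells per well. Incubation was 37 °C for 16–20 h, and absorbance was read at 600 nm.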
On the technique in general: Dilution methods test growth across graded concentrations, often in twofold steps.

For data set [4], the system named is Staphylococcus aureus. In words: Antibacterial activity against Staphylococcus aureus NCTC 8325 harboring genetic deletion of mepRA gene after 16 to 20 hrs by broth microdilution method. Format: functional. A digest of the protocol: (§2)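 Broth microdilution in cation-adjusted Mueller Hinton broth. Compounds were serially diluted twofold in DMSO at 50-fold final strength (2% DMSO final). The inoculum was 1 × 10^4 cells per well. Plates were incubated at 37 °C for 16–20 h, and growth was read as absorbance at 600 nm.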

Data set [5] relates to Staphylococcus aureus. In words: Antibacterial activity against Staphylococcus aureus NCTC 8325 carrying expression vector pG154 with mepA gene after 16 to 20 hrs by broth microdilution method in presence of anhydrous tetracycline. It is filed as functional. A digest of the protocol:
as §1

Data set [6] deals with Staphylococcus aureus. In words: Antibacterial activity against Staphylococcus aureus NCTC 8325 harboring genetic deletion of mepRA gene and carrying expression vector pG154 after 16 to 20 hrs by broth microdilution method in presence of anhydrous tetracycline. It is filed as functional. A digest of the protocol: as §1
For data set [7], the system named is Staphylococcus aureus. In words: Antibacterial activity against Staphylococcus aureus NCTC 8325 harboring genetic deletion of mepR gene after 16 to 20 hrs by broth microdilution method. Format: functional. A digest of the protocol: as §2
Data set [8] has as its system Staphylococcus aureus. Kind of data set: Antibacterial activity against Staphylococcus aureus NCTC 8325 harboring genetic deletion of mepRA gene and carrying expression vector pG154 with mepA gene after 16 to 20 hrs by broth microdilution method. Format: functional. A digest of the protocol: as §2
For data set [9], the system named is Staphylococcus aureus. In words: Antibacterial activity against Staphylococcus aureus NCTC 8325 carrying expression vector pG154 with mepA gene after 16 to 20 hrs by broth microdilution method. It is filed as functional. A digest of the protocol:
as §2

Data set [10] concerns Staphylococcus aureus. In words: Antibacterial activity against Staphylococcus aureus NCTC 8325 harboring genetic deletion of mepRA gene and carrying expression vector pG154 with mepA gene after 16 to 20 hrs by broth microdilution method in presence of anhydrous tetracycline. It is filed as functional. A digest of the protocol:
as §1

In data set [11] the test system is Staphylococcus aureus. In words: Induction of mepR gene expression in Staphylococcus aureus NCTC 8325 at 0.125 ug/ml by RT-PCR analysis. Format: functional, organism-based.
The test system of data set [12] is Staphylococcus aureus. Kind of data set: Antibacterial activity against Staphylococcus aureus NCTC 8325 carrying expression vector pG154 after 16 to 20 hrs by broth microdilution method. Format: functional. A digest of the protocol:
as §2

The test system of data set [13] is Staphylococcus aureus. In words: Antibacterial activity against Staphylococcus aureus NCTC 8325 harboring genetic deletion of mepRA gene and carrying expression vector pG154 after 16 to 20 hrs by broth microdilution method. Format: functional. A digest of the protocol:
as §2

In data set [14] the test system is Staphylococcus aureus. In words: Induction of mepA gene expression in Staphylococcus aureus NCTC 8325 at 0.125 ug/ml by RT-PCR analysis. Format: functional, organism-based. A digest of the protocol:
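S. aureus overnight culture diluted 1/200 in TSB and grown at 37 °C with shaking (250 rpm) to OD600 0.3. Triplicate 5 ml aliquots were exposed to compound or DMSO (2% final) for 3 h at 37 °C. RNA was purified and DNase-treated; 1 µg was reverse-transcribed with random hexamers, with a no-RT control. mepA signal was normalized to rho, untreated set to 1; three experiments, SD.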

In data set [15] the test system is Staphylococcus aureus. In words: Antibacterial activity against Staphylococcus aureus NCTC 8325 after 16 to 20 hrs by broth microdilution method. Format: functional. A digest of the protocol: as §2
Data set [16] has as its system Staphylococcus aureus. In words: Selectivity ratio of MIC for Staphylococcus aureus NCTC 8325 to MIC for Staphylococcus aureus NCTC 8325 in presence of efflux pump inhibitor reserpine. Format: functional. A digest of the protocol:
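MICs by modified broth microdilution in cation-adjusted Mueller Hinton broth. Twofold dilutions were made in DMSO at 50× (2% DMSO final), with 1 × 10^4 cells per well. Growth was read as A600 after 16–20 h at 37 °C. Reserpine was added to the medium at 20 µg/ml final to inhibit efflux.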

In data set [17] the test system is Staphylococcus aureus. In words: Antibacterial activity against Staphylococcus aureus NCTC 8325 after 16 to 20 hrs by broth microdilution method in presence of efflux pump inhibitor reserpine. It is filed as functional. A digest of the protocol:
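Broth microdilution in cation-adjusted MHB with reserpine at 20 µg/ml final in the medium as efflux inhibitor. Twofold DMSO dilutions were made (2% DMSO final) with 1 × 10^4 cells per well. Incubation was 37 °C for 16–20 h, with growth read at 600 nm.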

Data set [18] relates to Staphylococcus aureus. In words: Downregulation of ribE gene expression in MBX-1090-resistant Staphylococcus aureus isolate d20A1 at 50 ug/ml by RT-PCR analysis relative to wild type. It is filed as functional.
Data set [19] relates to Staphylococcus aureus. In words: Downregulation of ribH gene expression in MBX-1090-resistant Staphylococcus aureus isolate d20A1 at 50 ug/ml by RT-PCR analysis relative to wild type. It is filed as functional.
Data set [20] in a line: Selectivity ratio of MIC for MBX-1090-resistant Staphylococcus aureus isolate d20A1 to MIC for Staphylococcus aureus NCTC 8325. Format: functional. A digest of the protocol:
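Ratio of resistant-mutant MIC to NCTC 8325 MIC. Both MICs came from broth microdilution in cation-adjusted MHB with 2% DMSO final and 1 × 10^4 cells per well, incubated at 37 °C for 16–20 h and read at 600 nm.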

The subject of data set [21] is Staphylococcus aureus. In words: Upregulation of mepB gene expression in MBX-1090-resistant Staphylococcus aureus isolate d20A1 at 50 ug/ml by RT-PCR analysis relative to wild type. Format: functional.
Data set [22] has as its system Staphylococcus aureus. In words: Modulation of protein A gene expression in MBX-1090-resistant Staphylococcus aureus isolate d20A1 at 50 ug/ml by RT-PCR analysis relative to wild type. Format: functional.
The test system of data set [23] is Staphylococcus aureus. In words: Upregulation of mepR gene expression in MBX-1090-resistant Staphylococcus aureus isolate d20A1 at 50 ug/ml by RT-PCR analysis relative to wild type. Format: functional.
Data set [24] concerns Staphylococcus aureus. In words: Upregulation of conventional hypothetical protein mRNA expression in MBX-1090-resistant Staphylococcus aureus isolate d20A1 at 50 ug/ml by RT-PCR analysis relative to wild type. Format: functional.
Data set [25] deals with Staphylococcus aureus. Kind of data set: Downregulation of ribA gene expression in MBX-1090-resistant Staphylococcus aureus isolate d20A1 at 50 ug/ml by RT-PCR analysis relative to wild type. Format: functional.
The test system of data set [26] is Staphylococcus aureus. Kind of data set: Downregulation of ribD gene expression in MBX-1090-resistant Staphylococcus aureus isolate d20A1 at 50 ug/ml by RT-PCR analysis relative to wild type. It is filed as functional.
Data set [27] deals with Staphylococcus aureus. In words: Upregulation of mepA gene expression in MBX-1090-resistant Staphylococcus aureus isolate d20A1 at 50 ug/ml by RT-PCR analysis relative to wild type. It is filed as functional.
The test system of data set [28] is Staphylococcus aureus. Kind of data set: Induction of mepR gene expression in Staphylococcus aureus NCTC 8325 at 0.5 ug/ml by RT-PCR analysis. It is filed as functional, organism-based.
In data set [29] the test system is Staphylococcus aureus. Kind of data set: Induction of mepA gene expression in Staphylococcus aureus NCTC 8325 at 0.5 ug/ml by RT-PCR analysis. Format: functional, organism-based. A digest of the protocol: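 NCTC 8325 diluted 1/200 in TSB and grown at 37 °C (250 rpm) to OD600 0.3. 5 ml aliquots exposed 3 h to compound or DMSO (2% final), triplicate cultures pooled. RNA was DNase-treated and 1 µg primed with random hexamers for cDNA, with a no-RT control. mepA signal normalized to rho, untreated set to 1. Mean of three experiments ± SD.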

Data set [30] concerns Staphylococcus aureus. In words: Selectivity ratio of MIC for Staphylococcus aureus NCTC 8325 harboring genetic deletion of mepRA gene and carrying expression vector pG154 with mepA gene in presence of anhydrous tetracycline to MIC for Staphylococcus aureus NCTC 8325 harboring genetic deletion of mepRA gene and carrying expression vector pG154 with mepA gene. It is filed as functional. A digest of the protocol:
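Ratio of the MIC with anhydrous tetracycline (100 ng/ml final, induces pG154-mepA) to the MIC without it. Both came from broth microdilution in cation-adjusted MHB with 2% DMSO and 1 × 10^4 cells per well, incubated at 37 °C for 16–20 h and read at 600 nm.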

Values after ≈ are worked out from the molar mass of the structure shown. Active and inactive are the calls of the source. The rule behind the calls is not given here.

As usually defined, the pKa is the pH at which an ionisable group is half protonated. Low values mean a stronger acid or weaker base, high ones a weaker acid or stronger base.

In the case of `c1cc2cc(-c3ccc(-c4cc5ccc(C6=NCCCN6)cc5[nH]4)cc3)[nH]c2cc1C1=NCCCN1`, in [1], the pKa is 12.8. The MIC in data set [2] is 0.5 µg/mL (≈ 1.06 µM); in data set [3] it was 0.5 µg/mL; in data set [4], 0.5 µg/mL (≈ 1.06 µM); in [5], 0.125 µg/mL; in data set [6], 0.5 µg/mL; in [7], 0.25 µg/mL (≈ 0.529 µM). In addition, the MIC in data set [8] was 0.5 µg/mL (≈ 1.06 µM); in data set [9], 0.5 µg/mL (≈ 1.06 µM); in data set [10], 0.125 µg/mL; in data set [12] it was 0.5 µg/mL (≈ 1.06 µM); in [13] it was 0.5 µg/mL (≈ 1.06 µM); in data set [15], 0.5 µg/mL (≈ 1.06 µM). Moreover, in data set [17], the MIC was 0.125 µg/mL. Moreover, the result in data set [11] and in data set [14] was Active. The Selectivity ratio in data set [16] stood at 4.

Turning to `Cn1cc(NC(=O)c2cc(NC(=O)c3cc(NC=O)cn3C)cn2C)cc1C(=O)NCCC(=N)N` [STALLIMYCIN], the “fold change (FC)” value in data set [18] came to 1.5; in data set [19], 2.7; in [21], 25.5; in [22], 2; in data set [23] it was 39.2; in data set [24], 14.2. For the same compound, the “fold change (FC)” value was found to be 1.9 in [25], 1.6 in [26] and 72.6 in data set [27]. In addition, the MIC in [2] is 200 µg/mL (≈ 415 µM); in [3], 50 µg/mL; in data set [4], 100 µg/mL (≈ 208 µM); in data set [5], 50 µg/mL; in data set [6], 50 µg/mL; in data set [7] it was 100 µg/mL (≈ 208 µM). Moreover, the MIC came to 50 µg/mL (≈ 104 µM) in data set [8]; 50 µg/mL (≈ 104 µM) in [9]; 50 µg/mL in data set [10]; 50 µg/mL (≈ 104 µM) in data set [12]; 50 µg/mL (≈ 104 µM) in data set [13]; 50 µg/mL (≈ 104 µM) in [15]. For the same compound, the MIC in data set [17] worked out at 50 µg/mL. Besides, the Selectivity ratio in [20] worked out at 4.

Take `c1cc2cc(-c3ccc4cc(C5=NCCN5)[nH]c4c3)[nH]c2cc1C1=NCCN1`: the MIC was 2 µg/mL (≈ 5.43 µM) in data set [2]; 0.5 µg/mL in data set [3]; 0.5 µg/mL (≈ 1.36 µM) in data set [4]; 4 µg/mL in [5]; 0.5 µg/mL in [6]; 1 µg/mL (≈ 2.71 µM) in [7]. Besides, the MIC worked out at 0.5 µg/mL (≈ 1.36 µM) in data set [8]; 0.5 µg/mL (≈ 1.36 µM) in data set [9]; 1 µg/mL in data set [10]; 0.5 µg/mL (≈ 1.36 µM) in data set [12]; 0.5 µg/mL (≈ 1.36 µM) in [13]; 0.5 µg/mL (≈ 1.36 µM) in data set [15]. For the same compound, the MIC in data set [17] was found to be 0.25 µg/mL. The outcome in [28] and in [29] was Active. Also, the Selectivity ratio in data set [20] is 4; in data set [30] it was 2.
